Test results as given in ChEMBL document CHEMBL2021820, “Synthesis, vasorelaxant activity, and molecular modeling study of some new phthalazine derivatives” (Eur J Med Chem, 2012).
Structures can show the parent of a compound that is named as a salt.

These molecules were tested on Thoracic aorta (assay: Vasorelaxant activity in Wister rat thoracic aorta rings assessed as reduction in maximal noradrenaline-induced spasms).
Assay type: functional, tissue-based
Method in brief: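 Aortic preparations equilibrated for 2 h at 2 g resting tension. Contraction to norepinephrine hydrochloride (10^-6 M) was recorded before and after exposure to increasing concentrations of compound. Compounds came from a 0.01 M DMSO stock. Vehicle controls used DMSO alone at matching concentrations.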

| IC50 [µM] | SMILES |
| --- | --- |
| > 1000 | CCOC(=O)N1CCN(CC(=O)NNc2nncc3ccccc23)CC1 |
| 580 | O=C(CCN1CCOCC1)NNc1nncc2ccccc12 |
| 430 | O=C(CN1CCOCC1)NNc1nncc2ccccc12 |
| 560 | O=C(CN1CCN(c2ccccc2)CC1)NNc1nncc2ccccc12 |
| 160 | CN1CCN(CC(=O)NNc2nncc3ccccc23)CC1 |

The next lines start with the molecule.

| SMILES | IC50 [µM] |
| --- | --- |
| O=C(CCN1CCN(c2ccccc2)CC1)NNc1nncc2ccccc12 | 270 |
| CCOC(=O)N1CCN(CCC(=O)NNc2nncc3ccccc23)CC1 | > 1000 |
| O=C(CCn1ccnc1)NNc1nncc2ccccc12 | 810 |
| O=C(CN1CCN(c2ccc(Cl)cc2)CC1)NNc1nncc2ccccc12 | 450 |
| O=C(CN1CCN(c2cccc(C(F)(F)F)c2)CC1)NNc1nncc2ccccc12 | 410 |
| COc1ccccc1N1CCN(CCC(=O)NNc2nncc3ccccc23)CC1 | 100 |
| O=C(CCN1CCN(c2cccc(C(F)(F)F)c2)CC1)NNc1nncc2ccccc12 | 500 |
| O=C(CCN1CCN(c2ccc(Cl)cc2)CC1)NNc1nncc2ccccc12 | 700 |
| COc1ccccc1N1CCN(CC(=O)NNc2nncc3ccccc23)CC1 | 550 |
| O=C(Cn1ccnc1)NNc1nncc2ccccc12 | 610 |
| COc1cc2nc(N3CCN(C(=O)c4ccco4)CC3)nc(N)c2cc1OC [PRAZOSIN HYDROCHLORIDE] | 480 |
| CN1CCN(CCC(=O)NNc2nncc3ccccc23)CC1 | 360 |

The molecules below were run on Thoracic aorta (assay: Ratio of IC50 for prazosin to IC50 for compound in noradrenaline-contracted Wister rat thoracic aorta rings).
Assay type: functional

| SMILES | Ratio IC50 |
| --- | --- |
| COc1ccccc1N1CCN(CCC(=O)NNc2nncc3ccccc23)CC1 | 5 |
| CN1CCN(CC(=O)NNc2nncc3ccccc23)CC1 | 3 |
